Assay results as given in ChEMBL document CHEMBL1123812, “Pyrroloisoquinoline antidepressants. 2. In-depth exploration of structure-activity relationships” (J Med Chem, 1987).
Active and inactive are the calls of the source.

Assays:
[1] = molecular target: D(2) dopamine receptor (Rattus norvegicus) (UniProt P61169); test: Binding affinity towards dopamine receptor D2 at 1.0 uM concentration
Method in brief: (§1)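 Rat brain crude synaptic membranes in 20 mM NaHEPES pH 7.5. Ligands: α1 cortex […] 0.4 nM, nonspecific with (-)-NE 100 μM, 30 min at 25 °C. […] D2 striatum [3H]spiperone 0.05 nM with (+)-butaclamol 1 μM, 45 min at 37 °C. S1 cortex [3H]5-HT 1 nM plus glutathione and MgCl2, with 5-HT 10 μM, 20 min at 37 °C. […] Samples filtered on GF/B and counted.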

[2] = organism: Mus musculus; test: Gross behavioral effects ascertained in mice; W indicates weak stimulant or depressant activity of little significance.; assay type: functional, organism-based
Method in brief: (§2)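 Male Swiss Webster mice, 18–24 g, three per dose, given ip doses of 1, 3, 10, 30, 100 and 300 mg/kg. Observed for gross behavior and held for 4 days. Scored as weak (W), stimulant (S), depressant (D) or convulsant (C).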

[3] = molecular target: Norepinephrine transporter (Rattus norvegicus, UniProt Q9WTR4); test: Inhibition of uptake of tritiated norepinephrine (NE) in rat synaptosomes; assay type: subcellular, Brain
[4] = molecular target: Sodium-dependent dopamine transporter (Rattus norvegicus, UniProt P23977); test: Inhibition of the uptake of tritiated dopamine (DA) in rat synaptosomes; assay type: subcellular, Brain
[5] = molecular target: Serotonin 1 (5-HT1) receptor (Rattus norvegicus) (UniProt P28564+P30940+P19327+P28565); test: Binding affinity towards serotonin S1 receptor at 1.0 uM; assay type: protein assay; method in brief: as §1
[6] = organism: Mus musculus; test: Antagonism of tetrabenazine (TBZ)-induced depression measured in mice by motor activity; assay type: functional
Method in brief: (§3)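 Nonfasted male Swiss Webster mice, 18–24 g, ten per dose level and in saline controls. Test compound given ip 30 min before tetrabenazine 32 mg/kg ip; dose expressed as free base. Motor activity and ptosis scored. Control response ≤90% corrected by Abbott's formula.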

[7] = organism: Mus musculus; test: Antagonism of tetrabenazine (TBZ)-induced depression in mice measured for ptosis; assay type: functional; method in brief: as §3
[8] = molecular target: T1, Adrenergic receptor alpha-1 (Rattus norvegicus, UniProt P15823+P23944+P43140); test: Binding affinity towards alpha-1 adrenergic receptor; assay type: protein assay
T1 sequence (P15823 whole entry): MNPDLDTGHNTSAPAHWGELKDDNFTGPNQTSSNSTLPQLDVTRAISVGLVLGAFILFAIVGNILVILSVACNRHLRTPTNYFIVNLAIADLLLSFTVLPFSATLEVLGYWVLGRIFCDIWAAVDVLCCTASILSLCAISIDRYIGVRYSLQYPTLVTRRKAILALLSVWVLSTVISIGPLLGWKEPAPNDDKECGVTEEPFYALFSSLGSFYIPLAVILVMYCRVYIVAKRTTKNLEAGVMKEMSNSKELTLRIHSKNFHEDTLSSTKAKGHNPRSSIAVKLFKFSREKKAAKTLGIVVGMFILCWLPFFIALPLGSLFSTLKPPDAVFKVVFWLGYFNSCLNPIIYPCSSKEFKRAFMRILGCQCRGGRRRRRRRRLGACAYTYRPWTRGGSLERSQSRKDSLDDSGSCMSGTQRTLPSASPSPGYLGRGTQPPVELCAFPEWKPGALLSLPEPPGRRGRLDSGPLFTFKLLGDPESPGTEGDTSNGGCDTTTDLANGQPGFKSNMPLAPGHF
T1 sequence (P23944 whole entry): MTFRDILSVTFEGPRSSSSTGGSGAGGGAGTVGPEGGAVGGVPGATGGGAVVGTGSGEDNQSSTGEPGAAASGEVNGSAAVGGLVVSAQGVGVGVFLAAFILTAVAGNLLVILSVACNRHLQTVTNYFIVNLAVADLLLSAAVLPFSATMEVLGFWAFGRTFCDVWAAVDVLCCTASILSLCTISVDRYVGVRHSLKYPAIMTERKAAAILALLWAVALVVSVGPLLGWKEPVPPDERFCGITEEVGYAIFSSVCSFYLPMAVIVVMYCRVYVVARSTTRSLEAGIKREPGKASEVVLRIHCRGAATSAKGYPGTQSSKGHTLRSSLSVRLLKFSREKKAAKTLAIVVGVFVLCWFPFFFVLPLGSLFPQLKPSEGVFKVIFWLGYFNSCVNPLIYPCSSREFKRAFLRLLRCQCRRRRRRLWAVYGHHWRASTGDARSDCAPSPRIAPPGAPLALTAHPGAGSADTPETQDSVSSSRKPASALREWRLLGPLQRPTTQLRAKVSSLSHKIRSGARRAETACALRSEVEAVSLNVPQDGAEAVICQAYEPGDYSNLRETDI
T1 sequence (P43140 whole entry): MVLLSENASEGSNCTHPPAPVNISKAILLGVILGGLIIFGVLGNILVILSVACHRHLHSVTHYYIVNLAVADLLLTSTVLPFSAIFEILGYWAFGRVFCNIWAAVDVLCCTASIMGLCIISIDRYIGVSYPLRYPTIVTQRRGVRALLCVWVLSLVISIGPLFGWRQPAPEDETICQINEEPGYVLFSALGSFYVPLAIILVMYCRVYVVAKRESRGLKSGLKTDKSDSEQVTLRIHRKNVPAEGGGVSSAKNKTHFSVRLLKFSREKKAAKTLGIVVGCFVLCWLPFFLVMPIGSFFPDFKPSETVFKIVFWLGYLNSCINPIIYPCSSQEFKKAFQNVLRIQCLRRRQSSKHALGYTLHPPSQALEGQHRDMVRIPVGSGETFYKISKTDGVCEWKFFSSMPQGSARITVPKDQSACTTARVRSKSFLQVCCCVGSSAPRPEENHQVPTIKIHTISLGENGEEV

[9] = molecular target: Serotonin 2 (5-HT2) receptor (Rattus norvegicus) (UniProt P30994+P08909+P14842); test: Binding affinity towards 5-hydroxytryptamine 2 receptor at 1.0 uM concentration; assay type: protein assay; method in brief: as §1
[10] = molecular target: Serotonin 1 (5-HT1) receptor (Rattus norvegicus, UniProt P28564+P30940+P19327+P28565); test: Binding affinity towards serotonin S1 receptor; assay type: protein assay; method in brief: as §1
[11] = molecular target: Sodium-dependent serotonin transporter (Rattus norvegicus) (UniProt P31652); test: Ability to inhibit the uptake of [3H]- serotonin(5-HT) 0.1 uM concentration at rat brain synaptosomes; assay type: functional, subcellular
Method in brief: (§4)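 Male Wistar rat brain synaptosomes (P2 fraction): hypothalamus for NE, striatum for DA, cerebral cortex for 5-HT. Buffer is Tris- or HEPES-buffered salt medium with glucose, ascorbate and nialamide, pH 7.4 at 37 °C. Preincubated 10 min at 37 °C with compound. Uptake started with [3H]NE 100–300 nM, [3H]DA 50–300 nM or [3H]5-HT 100–200 nM, incubated 3 min (DA) or 6–10 min (NE, 5-HT). Blanks held on ice. Filtered, counted by scintillation.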

[12] = organism: Rattus norvegicus; test: Ability to inhibit the uptake of tritiated dopamine (DA) 1 uM concentration; assay type: functional
Method in brief: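 Rat brain synaptosomal [3H]dopamine uptake: striatal P2 fraction, test compound at 1.00 μM. Preincubated at 37 °C, then 50–300 nM [3H]DA for 3 min. Blanks on ice. Filtration and scintillation counting; percent inhibition of control uptake.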

[13] = molecular target: Norepinephrine transporter (Rattus norvegicus) (UniProt Q9WTR4); test: Ability to inhibit the uptake of [3H]norepinephrine (NE) 0.1 uM concentration at rat brain synaptosomes; assay type: functional, subcellular; method in brief: as §4
[14] = organism: Rattus norvegicus; test: Ability to inhibit the uptake of tritiated norepinephrine (NE) at 0.1 uM concentration; assay type: functional; method in brief: as §4
[15] = molecular target: Sodium-dependent serotonin transporter (Rattus norvegicus) (UniProt P31652); test: Inhibition of tritiated serotonin(5-HT) uptake at 0.1 uM concentration; assay type: functional; method in brief: as §4
[16] = molecular target: Sodium-dependent dopamine transporter (Rattus norvegicus) (UniProt P23977); test: Inhibition of tritiated dopamine (DA) uptake at 0.1 uM concentration; assay type: functional; method in brief: as §4
[17] = molecular target: Serotonin 2 (5-HT2) receptor (Rattus norvegicus, UniProt P30994+P08909+P14842); test: Binding affinity towards 5-hydroxytryptamine 2 receptor; assay type: protein assay
[18] = molecular target: Adrenergic receptor alpha-1 (Rattus norvegicus) (UniProt P15823+P23944+P43140); test: Binding affinity towards alpha-1 adrenergic receptor at 1.0 uM concentration; assay type: protein assay; method in brief: as §1
[19] = molecular target: Adrenergic receptor alpha-2 (Rattus norvegicus) (UniProt P22086+P19328+P22909); test: Binding affinity towards alpha-2 adrenergic receptor at 1.0 uM concentration; assay type: protein assay
[20] = molecular target: Muscarinic acetylcholine receptor (Rattus norvegicus) (UniProt P08482+P08483+P08485+P08911+P10980); test: Binding affinity towards Muscarinic acetylcholine receptor at 1.0 uM concentration; assay type: protein assay
[21] = organism: Mus musculus; test: Gross behavioral effects ascertained in mice; S indicates significant stimulant properties.; assay type: functional, organism-based; method in brief: as §2
[22] = molecular target: Sodium-dependent dopamine transporter (Rattus norvegicus) (UniProt P23977); test: Ability to inhibit the uptake of [3H]dopamine (DA) 0.1 uM concentration at rat brain synaptosomes; assay type: functional, subcellular; method in brief: as §4
[23] = molecular target: D(2) dopamine receptor (Rattus norvegicus, UniProt P61169); test: Binding affinity towards Dopamine receptor D2
[24] = molecular target: D(1A) dopamine receptor (Rattus norvegicus) (UniProt P18901); test: Binding affinity towards Dopamine receptor D1 at 1.0 uM concentration; method in brief: as §1
[25] = test system: Mus musculus; test: Ability to antagonise intraperitoneal dose; inactive (<10% antagonism) at 30 mgjkg is represented as I-30.; assay type: functional, organism-based; method in brief: as §3

Chain of D(2) dopamine receptor (Rattus norvegicus) (P61169 whole entry): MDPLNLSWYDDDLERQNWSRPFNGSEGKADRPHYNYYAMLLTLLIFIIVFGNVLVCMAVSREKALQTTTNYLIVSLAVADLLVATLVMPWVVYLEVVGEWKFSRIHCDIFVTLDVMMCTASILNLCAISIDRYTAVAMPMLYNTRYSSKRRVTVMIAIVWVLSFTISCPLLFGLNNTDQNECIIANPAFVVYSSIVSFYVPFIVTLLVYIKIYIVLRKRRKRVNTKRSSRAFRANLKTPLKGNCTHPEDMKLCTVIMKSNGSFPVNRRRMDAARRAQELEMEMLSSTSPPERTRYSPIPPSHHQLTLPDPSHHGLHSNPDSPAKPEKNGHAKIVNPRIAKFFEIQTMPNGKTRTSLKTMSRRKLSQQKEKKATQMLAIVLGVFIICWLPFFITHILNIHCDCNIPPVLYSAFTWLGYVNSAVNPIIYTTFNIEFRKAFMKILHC
Chain of D(2) dopamine receptor (P61169 whole entry): as above
Chain of Serotonin 2 (5-HT2) receptor (Rattus norvegicus) (P08909 whole entry, looked up): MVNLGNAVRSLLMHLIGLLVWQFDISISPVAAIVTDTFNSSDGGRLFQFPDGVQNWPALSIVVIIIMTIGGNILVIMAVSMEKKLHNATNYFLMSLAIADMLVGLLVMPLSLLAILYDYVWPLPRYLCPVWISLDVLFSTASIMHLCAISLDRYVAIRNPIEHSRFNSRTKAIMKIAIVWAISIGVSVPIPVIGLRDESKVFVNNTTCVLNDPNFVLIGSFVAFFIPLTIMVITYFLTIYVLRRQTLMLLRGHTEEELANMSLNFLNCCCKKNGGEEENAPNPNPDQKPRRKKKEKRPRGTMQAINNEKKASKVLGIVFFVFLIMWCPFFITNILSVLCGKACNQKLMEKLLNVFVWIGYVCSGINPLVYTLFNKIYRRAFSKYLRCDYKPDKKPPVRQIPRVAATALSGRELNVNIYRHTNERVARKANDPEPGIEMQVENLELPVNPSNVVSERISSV
Chain of Serotonin 2 (5-HT2) receptor (Rattus norvegicus) (P14842 whole entry, looked up): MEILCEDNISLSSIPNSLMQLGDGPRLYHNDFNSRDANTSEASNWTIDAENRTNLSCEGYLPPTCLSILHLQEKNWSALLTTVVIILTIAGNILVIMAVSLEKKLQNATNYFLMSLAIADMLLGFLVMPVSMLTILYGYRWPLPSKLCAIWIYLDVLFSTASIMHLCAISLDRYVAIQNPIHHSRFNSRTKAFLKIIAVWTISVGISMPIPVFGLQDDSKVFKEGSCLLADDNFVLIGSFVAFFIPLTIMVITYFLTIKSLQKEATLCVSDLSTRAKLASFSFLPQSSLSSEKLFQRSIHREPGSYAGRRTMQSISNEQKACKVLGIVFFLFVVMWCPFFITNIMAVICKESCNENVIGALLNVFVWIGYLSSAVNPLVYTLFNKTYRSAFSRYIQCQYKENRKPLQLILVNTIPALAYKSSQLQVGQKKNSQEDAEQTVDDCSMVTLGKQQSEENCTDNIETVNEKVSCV
Chain of Serotonin 2 (5-HT2) receptor (Rattus norvegicus) (P30994 whole entry, looked up): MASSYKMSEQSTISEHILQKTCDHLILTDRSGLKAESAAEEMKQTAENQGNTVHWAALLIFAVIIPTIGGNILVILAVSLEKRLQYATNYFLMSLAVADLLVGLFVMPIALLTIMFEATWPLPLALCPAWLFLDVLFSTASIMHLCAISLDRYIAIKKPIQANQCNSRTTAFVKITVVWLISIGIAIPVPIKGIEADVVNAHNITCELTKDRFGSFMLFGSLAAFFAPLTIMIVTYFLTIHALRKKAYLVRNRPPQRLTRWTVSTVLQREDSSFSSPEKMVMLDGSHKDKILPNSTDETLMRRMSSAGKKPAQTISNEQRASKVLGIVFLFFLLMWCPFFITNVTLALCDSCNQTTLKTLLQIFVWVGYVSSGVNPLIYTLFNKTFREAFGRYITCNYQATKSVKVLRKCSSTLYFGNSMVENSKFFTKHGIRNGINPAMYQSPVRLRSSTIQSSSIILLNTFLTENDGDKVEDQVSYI
Chain of Sodium-dependent dopamine transporter (P23977 whole entry): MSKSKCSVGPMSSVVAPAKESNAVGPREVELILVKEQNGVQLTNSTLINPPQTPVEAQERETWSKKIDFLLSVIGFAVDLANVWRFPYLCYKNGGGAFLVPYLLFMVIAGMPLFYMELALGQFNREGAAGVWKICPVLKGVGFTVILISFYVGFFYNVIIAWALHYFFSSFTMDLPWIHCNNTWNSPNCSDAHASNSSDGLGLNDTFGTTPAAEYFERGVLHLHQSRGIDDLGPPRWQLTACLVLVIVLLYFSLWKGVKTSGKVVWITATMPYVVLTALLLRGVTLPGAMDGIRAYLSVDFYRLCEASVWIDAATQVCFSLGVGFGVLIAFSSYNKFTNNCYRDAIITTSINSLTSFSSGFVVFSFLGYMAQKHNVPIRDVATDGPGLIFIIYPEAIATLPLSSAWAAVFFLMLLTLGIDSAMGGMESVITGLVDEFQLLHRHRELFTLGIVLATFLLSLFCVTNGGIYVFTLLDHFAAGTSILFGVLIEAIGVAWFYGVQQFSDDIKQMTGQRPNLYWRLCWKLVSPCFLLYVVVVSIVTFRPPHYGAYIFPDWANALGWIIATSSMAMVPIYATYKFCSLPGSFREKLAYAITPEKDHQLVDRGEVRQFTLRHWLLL
Chain of Sodium-dependent dopamine transporter (Rattus norvegicus) (P23977 whole entry): as above
Chain of Norepinephrine transporter (Rattus norvegicus) (Q9WTR4 as listed by the source): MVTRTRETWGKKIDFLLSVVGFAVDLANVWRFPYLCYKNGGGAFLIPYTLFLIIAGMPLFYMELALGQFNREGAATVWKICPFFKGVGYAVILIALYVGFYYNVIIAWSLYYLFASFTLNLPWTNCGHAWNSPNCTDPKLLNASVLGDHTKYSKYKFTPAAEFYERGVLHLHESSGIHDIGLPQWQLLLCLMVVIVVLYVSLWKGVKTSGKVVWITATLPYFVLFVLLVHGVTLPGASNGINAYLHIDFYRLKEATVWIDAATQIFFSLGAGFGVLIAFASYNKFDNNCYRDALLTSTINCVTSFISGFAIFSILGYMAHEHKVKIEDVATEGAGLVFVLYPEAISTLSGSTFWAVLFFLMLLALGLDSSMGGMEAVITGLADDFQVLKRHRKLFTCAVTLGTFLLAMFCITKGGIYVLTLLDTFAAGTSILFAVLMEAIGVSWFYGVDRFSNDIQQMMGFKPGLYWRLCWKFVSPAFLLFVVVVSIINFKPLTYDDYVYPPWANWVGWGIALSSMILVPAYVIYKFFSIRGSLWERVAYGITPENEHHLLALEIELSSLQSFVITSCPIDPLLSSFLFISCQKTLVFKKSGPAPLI
Chain of Norepinephrine transporter (Q9WTR4 whole entry): as the sequence (Q9WTR4 as listed by the source) above
Chain of Sodium-dependent serotonin transporter (Rattus norvegicus) (P31652 whole entry): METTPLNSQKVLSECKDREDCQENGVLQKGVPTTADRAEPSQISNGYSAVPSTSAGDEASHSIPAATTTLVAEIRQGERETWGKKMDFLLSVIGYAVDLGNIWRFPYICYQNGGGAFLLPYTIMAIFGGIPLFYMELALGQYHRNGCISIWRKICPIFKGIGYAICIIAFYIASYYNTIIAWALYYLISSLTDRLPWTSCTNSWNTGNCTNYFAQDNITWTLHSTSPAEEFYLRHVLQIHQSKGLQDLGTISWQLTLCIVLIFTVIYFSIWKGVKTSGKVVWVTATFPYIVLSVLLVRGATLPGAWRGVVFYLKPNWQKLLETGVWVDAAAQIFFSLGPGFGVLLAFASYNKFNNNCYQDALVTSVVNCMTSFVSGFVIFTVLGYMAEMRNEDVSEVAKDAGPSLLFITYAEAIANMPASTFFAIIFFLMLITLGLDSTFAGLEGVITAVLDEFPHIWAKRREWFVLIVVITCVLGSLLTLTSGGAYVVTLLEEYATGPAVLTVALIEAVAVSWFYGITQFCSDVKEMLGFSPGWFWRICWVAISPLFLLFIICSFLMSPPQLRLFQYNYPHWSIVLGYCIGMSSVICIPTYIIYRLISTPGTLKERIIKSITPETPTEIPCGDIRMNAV
Chain of D(1A) dopamine receptor (Rattus norvegicus) (P18901 whole entry): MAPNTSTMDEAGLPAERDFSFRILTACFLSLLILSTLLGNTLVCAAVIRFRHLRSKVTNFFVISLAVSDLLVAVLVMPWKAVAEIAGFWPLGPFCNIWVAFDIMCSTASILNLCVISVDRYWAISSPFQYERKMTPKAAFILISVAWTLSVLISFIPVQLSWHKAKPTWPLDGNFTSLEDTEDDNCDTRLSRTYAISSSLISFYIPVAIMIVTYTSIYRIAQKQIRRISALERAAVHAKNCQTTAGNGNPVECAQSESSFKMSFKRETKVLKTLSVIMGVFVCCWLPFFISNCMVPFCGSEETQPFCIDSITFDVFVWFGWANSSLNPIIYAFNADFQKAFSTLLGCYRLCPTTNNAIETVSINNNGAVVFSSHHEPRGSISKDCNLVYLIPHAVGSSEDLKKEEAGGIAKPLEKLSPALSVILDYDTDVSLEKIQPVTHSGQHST

SMILES	inhibition [1] [%]	Ki [8] [nM]	Ki [17] [nM]	behavior [2]	ED50 ([6]; Mus musculus, read-out: ED50) [mg/kg]	ED50 ([7]; Mus musculus, read-out: ED50) [mg/kg]	also measured
Br.COc1cc([C@@H]2CN3CCC[C@@H]3c3ccccc32)cc(OC)c1OC	17	29		Partial stimulant	> 60	2.5	Ki [3]: 164 nM; Ki [4]: ~2000 nM; inhibition [5]: 31%; inhibition [9]: 2%
Br.C[C@@]1(c2ccccc2)CN2CCC[C@H]2c2ccccc21				Weak	22.5	16.2	inhibition [11]: 14%; Inhibition [12]: 50%; inhibition [13]: 19%
CSc1ccc([C@@H]2CN3CCC[C@@H]3c3ccccc32)cc1 (stereo in doubt; 48b)		314	208		> 30	0.3	Ki [10]: 1030 nM
Br.Clc1ccc([C@@H]2CN3CCC[C@@H]3c3ccccc32)cc1	35				0.55	0.34	inhibition [18]: 61%; inhibition [19]: 35%; inhibition [20]: 0%; behavior [21]: Stimulant; inhibition [9]: 59%
CSc1ccc([C@@H]2CN3CCC[C@@H]3c3ccccc32)cc1 (stereo in doubt; (+)-48b)		274	142				Ki [23]: 1030 nM
COc1ccccc1[C@@H]1CN2CCC[C@@H]2c2ccccc21				Partial stimulant	~0.6	~0.3	inhibition [5]: 45%; inhibition [9]: 74%
Fc1ccc([C@@H]2CN3CCC[C@@H]3c3ccccc32)cc1				Partial stimulant	~0.2	~0.2	Ki [3]: 1.4 nM; inhibition [24]: 56%
Br.c1ccc([C@H]2Cc3ccccc3[C@@H]3CCCN23)cc1				Weak	~30	~3	inhibition [11]: -9%; Inhibition [12]: 36%; inhibition [13]: 11%
CSc1ccc([C@@H]2CN3CCC[C@@H]3c3ccccc32)cc1 (stereo in doubt; (-)-48b)		213	939				Ki [10]: 775 nM
CN1CCc2cc(Cl)c(O)cc2[C@@H](c2ccccc2)C1 [SCH-23390]	53		13				inhibition [18]: 65%; inhibition [5]: 75%
FC(F)(F)c1cccc([C@@H]2CN3CCC[C@@H]3c3ccccc32)c1 (stereo in doubt; 37b)		213	602		0.78	0.58	Ki [23]: 2220 nM; Ki [3]: 0.95 nM; Ki [4]: 54.3 nM
FC(F)(F)c1cccc([C@@H]2CN3CCC[C@H]3c3ccccc32)c1		86	29	Partial stimulant			inhibition [11]: 9%; inhibition [22]: 8%; ED50 [25]: inactive; inhibition [13]: 23%

Second part, led by results:

inhibition [1] [%]	Ki [8] [nM]	Ki [17] [nM]	SMILES	behavior [2]	ED50 ([6]; Mus musculus, read-out: ED50) [mg/kg]	ED50 ([7]; Mus musculus, read-out: ED50) [mg/kg]	also measured
	620		Br.Clc1ccccc1[C@@H]1CN2CCC[C@@H]2c2ccccc21 (stereo in doubt; (-)-24b)				Ki [4]: 775 nM; Ki [10]: 2700 nM
54	41		Br.Clc1ccccc1[C@@H]1CN2CCC[C@H]2c2ccccc21	Partial stimulant	> 30	2.5	Inhibition [14]: 41%; inhibition [15]: 19%; inhibition [16]: 9%; inhibition [9]: 10%
14			c1ccc([C@@H]2CN3CCC[C@@H]3c3ccccc32)cc1 (stereo in doubt; (-)-7b)	Partial stimulant			inhibition [9]: 58%
16		29	Br.Nc1ccc([C@@H]2CN3CCC[C@H]3c3ccccc32)cc1		1	0.2	inhibition [11]: 17%; inhibition [18]: 69%; inhibition [22]: 77%; inhibition [5]: 36%; inhibition [13]: 89%
	150		Br.Clc1ccccc1[C@@H]1CN2CCC[C@@H]2c2ccccc21 (stereo in doubt; (+)-24b)				Ki [4]: 17.5 nM; Ki [10]: 9200 nM
	163		Br.Clc1ccccc1[C@@H]1CN2CCC[C@@H]2c2ccccc21 (stereo in doubt; 24b)				Ki [23]: 415 nM; Ki [4]: 35.9 nM; ED50 [6]: 1.6 mg/kg; ED50 [7]: 0.44 mg/kg; Ki [10]: 1680 nM
